From PMC9989852 (Food and chemical toxicology : an international journal …, 2022)
Values joined by “and” are separate entries in the source; they are usually repeats but may differ in a detail not shown here. Equal entries are not always repeated.

Columns and labels:
[1] = tested on: auricular draining lymph nodes (dLNs); assay: Draining lymph node phenotyping by flow cytometry after 28-day dermal exposure; format: in vivo, B6C3F1 mice; conditions: 28 days
Method in brief: (§1)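 Female B6C3F1 mice (5/group) received 25 μl/ear daily to the dorsal ears in acetone. About 24 h after the last dose, tissues went into RPMI: both auricular dLNs, half spleen and one ear pinna. Single-cell suspensions were acquired on an LSR II, with populations gated per supplemental strategy and FMO gating controls. Results are mean ± SE, n=5, by one-way ANOVA.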

[2] = tested on: B6C3F1 mice; assay: Organ weights and body weight after 28-day dermal exposure; format: in vivo; conditions: 28 days
[3] = tested on: liver; assay: Liver histopathology after 28-day dermal exposure; format: in vivo, B6C3F1 mice; conditions: 28 days, mice affected of 5
Method in brief: (§2)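 Female B6C3F1 mice (5/group) received 25 μl/ear on the dorsal ear surfaces daily, with acetone as vehicle. Tissues were formalin-fixed about 24 h after the last dose: liver remainder, half spleen, right kidney and half ear pinna. Sections were paraffin-embedded, cut at 5 μm and stained with H&E. A veterinary pathologist read them per STP guideline and graded 1 (minimal) to 5 (severe) by extent.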

[4] = tested on: spleen; assay: Spleen phenotyping by flow cytometry after 28-day dermal exposure; format: in vivo, B6C3F1 mice; conditions: 28 days
Method in brief: as §1

[5] = tested on: ear pinna; assay: Skin; format: in vivo, B6C3F1 mice; conditions: dermal, 28 days
Method in brief: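 Dosing was daily topical to both dorsal ears (25 μl/ear, acetone vehicle) in female B6C3F1 mice. Liver caudate lobe or half ear pinna was stored in RNAlater and homogenized in RLT buffer. RNA was isolated on RNeasy columns with DNase, and 1–2 μg was reverse-transcribed. TaqMan real-time PCR was read as 2−ΔΔCT vs vehicle, normalized to β-actin. Statistics: ANOVA/Dunnett's, or Kruskal-Wallis/Dunn's for unequal variance.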

[6] = tested on: kidney, spleen; assay: Kidney and spleen histopathology after 28-day dermal exposure; format: in vivo, B6C3F1 mice; conditions: 1.25–5%, 28 days, data not shown
Method in brief: as §2

[7] = PFAS concentration in pooled urine; format: in vivo, B6C3F1 mice; conditions: 5%, dermal, 28 days; 5 pooled samples
Method in brief: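 Urine was caught in a weigh boat as it was excreted during CO2 euthanasia, about 24 h after the final daily ear dose (25 μl/ear, acetone vehicle; female B6C3F1 mice). The 5 mice per group were pooled, with variable volume. Samples underwent solid-phase extraction and LC/MS/MS, as linear isomer for short-chain analytes and linear plus branched for the comparator. Each group gave a single value without statistics.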

[8] = PFAS concentration in serum; format: in vivo, B6C3F1 mice; conditions: 5%, dermal, 28 days
Method in brief: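 Serum came by cardiac puncture about 24 h after the final daily ear dose (25 μl/ear, acetone vehicle; female B6C3F1 mice). Samples underwent solid-phase extraction and LC/MS/MS. Short-chain analytes were quantified as linear isomer only; the legacy comparator was quantified as linear plus branched. Data are mean ± SE of 4–5 mice, one-way ANOVA with Dunnett's vs vehicle.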

## O=C(O)C(F)(F)C(F)(F)C(F)(F)C(F)(F)F [PFPeA, perfluoropentanoic acid]
[1]; 1.25%
  dLN B-cells cell number: 8.67 ± 0.72 × 10^5
  dLN B-cells frequency: 14.18 ± 0.59%
  dLN CD4^+ cell number: 2.63 ± 0.27 × 10^6
  dLN CD4^+ frequency: 42.52 ± 0.79%
  dLN CD8^+ cell number: 18.60 ± 0.18 × 10^5
  dLN CD8^+ frequency: 30.24 ± 0.44%
  dLN CD11b+ cell number: 7.21 ± 1.61 × 10^4
  dLN CD11b+ frequency: 1.26 ± 0.29%
  dLN CD86 B-cells: 1140.40 ± 46.06 MFI
  dLN CD86 DCs: 42.60 ± 1.44 MFI x 10^2
  dLN Dendritic Cells cell number: 6.24 ± 0.42 × 10^4
  dLN Dendritic Cells frequency: 1.02 ± 0.03%
  dLN Eosinophils cell number: 20.90 ± 7.02 × 10^2
  dLN MHCII B-cells: 105.00 ± 1.83 MFI × 10^2
  dLN NK cell number: 3.23 ± 0.30 × 10^4
  dLN NK frequency: 0.53 ± 0.03%
  dLN Neutrophils cell number: 12.30 ± 1.75 × 10^2
  dLN Total Cellularity: 6.15 ± 0.57 × 10^6
[1]; 2.5%
  dLN B-cells cell number: 12.60 ± 2.36 × 10^5
  dLN B-cells frequency: 15.00 ± 0.92 %
  dLN CD4^+ cell number: 3.34 ± 0.55 × 10^6
  dLN CD4^+ frequency: 39.54 ± 0.62 %
  dLN CD8^+ cell number: 25.00 ± 3.80 × 10^5
  dLN CD8^+ frequency: 29.96 ± 0.86%
  dLN CD11b+ cell number: 17.00 ± 4.33 × 10^4
  dLN CD11b+ frequency: 1.92 ± 0.19%
  dLN CD86 B-cells: 1131.40 ± 96.26 MFI
  dLN CD86 DCs: 40.30 ± 1.05 MFI x 10^2
  dLN Dendritic Cells cell number: 10.40 ± 1.31 × 10^4
  dLN Dendritic Cells frequency: 1.31 ± 0.15%
  dLN Eosinophils cell number: 81.90 ± 15.70 × 10^2
  dLN MHCII B-cells: 115.00 ± 6.25 MFI × 10^2
  dLN NK cell number: 5.52 ± 0.71 × 10^4
  dLN NK frequency: 0.69 ± 0.07%
  dLN Neutrophils cell number: 19.10 ± 3.38 × 10^2
  dLN Total Cellularity: 8.45 ± 1.43 × 10^6
[1]; 5%
  dLN B-cells cell number: 17.00 ± 1.58 × 10^5
  dLN B-cells frequency: 16.22 ± 0.70 %
  dLN CD4^+ cell number: 3.99 ± 0.36 × 10^6
  dLN CD4^+ frequency: 38.02 ± 0.95 %
  dLN CD8^+ cell number: 30.20 ± 0.23 × 10^5
  dLN CD8^+ frequency: 28.88 ± 0.40%
  dLN CD11b+ cell number: 24.00 ± 3.48 × 10^4
  dLN CD11b+ frequency: 2.26 ± 0.17%
  dLN CD86 B-cells: 1188.80 ± 47.41 MFI
  dLN CD86 DCs: 36.80 ± 2.23 MFI x 10^2
  dLN Dendritic Cells cell number: 12.60 ± 1.09 × 10^4
  dLN Dendritic Cells frequency: 1.21 ± 0.08%
  dLN Eosinophils cell number: 140.00 ± 23.00 × 10^2
  dLN MHCII B-cells: 126.00 ± 6.53 MFI × 10^2
  dLN NK cell number: 7.50 ± 0.56 × 10^4
  dLN NK frequency: 0.73 ± 0.05%
  dLN Neutrophils cell number: 22.40 ± 5.58 × 10^2
  dLN Total Cellularity: 10.50 ± 0.93 × 10^6
[2]; 1.25–5%
  body weight or overt signs of toxicity: no changes
[2]; 5%
  Liver weight (% body weight), increase vs vehicle-treated mice: 12%
[3]; 1.25%
  Liver: Hypertrophy, centrilobular, hepatocyte, Mild (incidence): 0
  Liver: Hypertrophy, centrilobular, hepatocyte, Minimal (incidence): 5/ 5 and 5
[3]; 2.5%
  Liver: Hypertrophy, centrilobular, hepatocyte, Mild (incidence): 5/5 and 5
  Liver: Hypertrophy, centrilobular, hepatocyte, Minimal (incidence): 0
[3]; 5%
  Liver: Hypertrophy, centrilobular, hepatocyte, Mild (incidence): 5/5 and 5
  Liver: Hypertrophy, centrilobular, hepatocyte, Minimal (incidence): 0
[4]; 1.25%
  spleen NK cell frequency: increase
[4]; 2.5%
  spleen MFI of CD86 on B-cells: increase
  spleen MFI of MHCII on B-cells: increase
  spleen NK cell frequency: increase
  spleen number of CD4^+ T-cells: significant decrease
  spleen number of CD11b + Ly6C− cells: significant decrease
[4]; 5%
  spleen MFI of CD86 on B-cells: increase
  spleen MFI of MHCII on B-cells: increase
  spleen NK cell frequency: increase
[5]; 1.25%
  skin Krt10 gene expression: increased
  skin Pparγ gene expression: decreased
[5]; 1.25–5%
  skin Pparδ gene expression: no changes
[5]; 2.5%
  skin Krt10 gene expression: increased
  skin Pparγ gene expression: decreased
[5]; 5%
  skin Flg gene expression: increased
  skin Il6 gene expression, increase: 2.5 fold
  skin Krt10 gene expression: increased
  skin PPARα gene expression: decreased
  skin Pparγ gene expression: decreased
  skin S100a7a gene expression, increase: 42.5 fold
  skin Serpine1 gene expression, increase: 3 fold
  skin Tslp gene expression, increase: 3 fold
[6]
  microscopic observations in the kidney or the spleen: No PFPeA, PFHxA, or PFHpA-related microscopic observations
[7]
  urine PFAS concentration: 5600 µg/mL
[8]
  PFAS serum concentration vs vehicle: significant increase
